FGF22 binding: binders of human FGF22 protein, primary screen, FGF22 synaptogenesis inhibitor project, biophysical, thermal shift, single point | activity (Tm shift, normalised), % at 9.99 µM | AID 651658, 2012 | recombinant FGF22 thermal shift, SYPRO orange fluorescence; percent of sucrose octasulfate shift, DMSO zero | actives 1.5% (n = 340,000);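 active = mean Tm shift, scaled 0 neutral to 100 positive control, at about 1.3% or above, every replicate too, limit read from the data; inconclusive = no clear call, values can overlap the other calls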
E-selectin induc: E-selectin induction in HUVECs, primary screen, imaging, HUVEC, immunofluorescence imaging, single point; P16581; normalized: neutral wells 0, TNF-alpha wells 100; activation, % at 7.58 µM; actives 0.37% (n = 260,000);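 active = mean E-selectin-positive cell signal at least 10% of the positive control, reached in at least 60% of replicates, without over 20% cell loss; inconclusive = no rule given, readout overlaps actives, possibly toxicity-flagged; inactive = the rest, including those meeting only one limit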
Target sequence (P16581 whole entry, looked up): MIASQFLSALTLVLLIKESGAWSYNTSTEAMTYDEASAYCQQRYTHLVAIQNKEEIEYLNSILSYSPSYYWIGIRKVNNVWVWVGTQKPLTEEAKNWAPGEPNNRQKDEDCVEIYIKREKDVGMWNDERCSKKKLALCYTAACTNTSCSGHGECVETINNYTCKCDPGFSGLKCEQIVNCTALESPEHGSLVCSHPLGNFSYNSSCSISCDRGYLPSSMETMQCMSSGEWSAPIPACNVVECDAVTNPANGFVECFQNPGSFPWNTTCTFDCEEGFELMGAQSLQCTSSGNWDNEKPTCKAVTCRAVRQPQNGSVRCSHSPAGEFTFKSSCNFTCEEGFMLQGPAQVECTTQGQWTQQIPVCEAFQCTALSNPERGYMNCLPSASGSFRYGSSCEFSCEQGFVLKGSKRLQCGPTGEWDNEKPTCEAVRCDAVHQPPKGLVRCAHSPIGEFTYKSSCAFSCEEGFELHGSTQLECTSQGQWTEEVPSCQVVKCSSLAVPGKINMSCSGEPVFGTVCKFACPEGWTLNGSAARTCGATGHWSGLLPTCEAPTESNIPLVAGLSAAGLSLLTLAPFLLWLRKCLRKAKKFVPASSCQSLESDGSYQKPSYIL
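Read-out basis: % PE-positive cells; Test system: HUVEC primary endothelial cells; Technique: immunofluorescence imaging; Dosing: single-point compound dose.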
DENV2 CPE rescue: inhibitors of DENV2 cytopathic effect, primary screen, cell-based, plate reader, single concentration. DENV2-infected cells, cytopathic effect rescue. AID 651640, 2012. CPE inhibition, % at 9.99 µM. actives 1.7% (n = 350,000); in the data active = CPE inhibition above about 20%, passing the limit was not always enough; inconclusive = no clear call, values can overlap the other calls; tested in BHK-21 cells
ERAP1 HTS inh: human ERAP1 aminopeptidase inhibitors, primary screen, biochemical, single point, plate reader; Endoplasmic reticulum aminopeptidase 1 (Homo sapiens), Q9NZ08; recombinant ERAP1, Leu-AMC fluorescence, 60 min; inhibition, % at 10.7 µM; actives 0.15% (n = 340,000);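 active = mean replicate inhibition of at least 30%, or all replicates individually reaching that 30% level; inactive = mean below 30% and not every replicate reaching it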
F508del corr: F508del CFTR correction, initial screen, CFBE line, single point; CFBE cells, YFP halide quenching; stimulated with forskolin plus potentiator P3; % fluorescence drop versus neutral controls; activity (quench increase), % at 7.58 µM; actives 0.36% (n = 350,000);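 active = mean added fluorescence quench of at least 8% versus neutral control, with both replicates also reaching 8%; inconclusive = only one of the mean or replicate conditions met; inactive = mean below 8% and not both replicates reaching 8%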;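 also: cells transiently co-express mutant CFTR-F508del with the halide-sensitive YFP; corrector assay measuring rescue of mutant channel to the surface after 24 h compound exposure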
Of the large screens only hits and unclear results are named; the others gave an inactive call. Hits are enriched below; roughly 3.7% of the tested compounds scored in any of these assays.

COc1ccc2c3c([nH]c2c1)[C@H](CO)N(C(=O)CN1CCOCC1)CC31CN(C)C1	none (no result: FGF22 binding, ERAP1 HTS inh)
CCOC(=O)N1CCN(C(=O)CSc2ccc3nnc(-c4ccccn4)n3n2)CC1	none
Cc1noc(C)c1NC(=O)Nc1ccc2c(c1)C(=O)N([C@@H](C)CO)C[C@@H](C)[C@H](CN(C)C(=O)NC(C)C)OCCCC[C@H](C)O2	none (no result: E-selectin induc)
O=C(C[C@@H]1CC[C@@H]2[C@H](COC[C@H](O)CN2C(=O)c2cnccn2)O1)NCc1ccccc1	none
CC1=C(C#N)C(=O)NC(=O)/C1=C\c1ccc(-c2cc(C)c(C)cc2[N+](=O)[O-])o1	FGF22 binding 1.6 (no result: E-selectin induc)
O=C(c1ccc(F)cc1)N1CCCCN2[C@H](CO)[C@@H](c3ccc(C#CC4(O)CCCC4)cc3)[C@H]2C1	none
Cc1ccc(NC(=O)Cn2nnc(C(=O)NCc3cccs3)c2N)cc1Cl	none (no result: E-selectin induc)
O=C(C1CCC1)N1C[C@H]2[C@@H](c3ccccc31)[C@H](CO)N2C(=O)Cc1ccccn1	DENV2 CPE rescue 33
COc1ccc(NC(=O)NC2(C(=O)N3CCN4CCCC4C3)CCCCC2)cc1 (stereo not drawn)	none
Cc1cccc(C)c1OCC(=O)N/N=C/c1ccncc1	none (no result: E-selectin induc)
COC(=O)[C@H](CCSC)NC(=O)Cn1cc(C)c(=O)[nH]c1=O	F508del corr 8.7
C[C@@H]1CCCCO[C@@H](CN(C)C(=O)Cc2ccccc2)[C@H](C)CN([C@H](C)CO)C(=O)c2cc(NS(=O)(=O)c3ccccc3)ccc2O1	none
COc1ccc(S(=O)(=O)Nc2ccc3c(c2)C(=O)N([C@@H](C)CO)C[C@@H](C)[C@@H](CN(C)S(=O)(=O)c2ccc(Cl)cc2)O3)cc1	none (no result: ERAP1 HTS inh)
C[C@@H]1CCCCO[C@@H](CN(C)C(=O)Nc2ccc(C(F)(F)F)cc2)[C@@H](C)CN([C@H](C)CO)C(=O)c2cc(NC(=O)C3CCCCC3)ccc2O1	DENV2 CPE rescue 27
CC(C)OC(=O)C1CC(C)(O)C(=O)C(C(=O)OC(C)C)C1c1ccc([N+](=O)[O-])cc1 (stereo not drawn)	FGF22 binding 43 (no result: E-selectin induc, DENV2 CPE rescue)
C[C@H]1CN([C@@H](C)CO)C(=O)Cc2cc(NC(=O)Cc3cn(C)c4ccccc34)ccc2O[C@H]1CN(C)C	none
C[C@@H]1CN([C@@H](C)CO)C(=O)c2cc(NS(=O)(=O)c3cccs3)ccc2O[C@@H](C)CCCCO[C@H]1CN(C)Cc1ccc2c(c1)OCO2	DENV2 CPE rescue 36.6 (no result: ERAP1 HTS inh)
CN(C)CC(=O)N1[C@@H]2c3cccc(=O)n3C[C@@H]2[C@@H](CO)[C@@H]1C(=O)NCc1ccccc1F	none (no result: FGF22 binding)
COc1ccc2c3c([nH]c2c1)[C@@H](CO)NCC31CCN(C(=O)C2CCCC2)CC1	DENV2 CPE rescue 78
CC1CN(C(=O)c2cc3cc([N+](=O)[O-])ccc3s2)CC(C)O1 (stereo not drawn)	FGF22 binding 43.6 (no result: E-selectin induc)
C[C@H]1CCCCO[C@@H](CN(C)C(=O)c2ccccc2)[C@@H](C)CN([C@@H](C)CO)C(=O)c2cc(NC(=O)Nc3ccc(F)cc3)ccc2O1	DENV2 CPE rescue 22.4
O=C(Nc1ccc(F)cc1)Nc1ccc2c(c1)[C@H]1C[C@H](CC(=O)N3CCCCC3)O[C@@H](CO)[C@H]1O2	DENV2 CPE rescue 21.2 (no result: ERAP1 HTS inh)
CC(C)NC(=O)N(C)C[C@@H]1Oc2c(NC(=O)c3ccc(-c4nccs4)cc3)cccc2C(=O)N([C@H](C)CO)C[C@H]1C	E-selectin induc 91
Cc1c(C=O)c(=O)n(-c2ccccc2)n1C	none (no result: E-selectin induc, F508del corr)
Cc1nc2ccccc2c(=O)n1-c1cccc(NC(=O)c2cccs2)c1	none
CO[C@H]1CN(C)C(=O)c2cc(NS(=O)(=O)c3ccc(C)cc3)ccc2OC[C@@H](C)N(C)C[C@@H]1C	none
Cc1nn(C2CCS(=O)(=O)C2)c2nc(C3CC3)cc(C(=O)Nc3cccc(C#N)c3)c12 (stereo not drawn)	F508del corr 8.7
Cc1onc(-c2ccccc2)c1-c1ccnn1C(=O)NC(C)C	none (no result: E-selectin induc)
CC(=NNC(=S)N1CCCCC1)c1ccccn1	none
O=C(C1CCCCC1)N1CC2(C1)[C@H](c1ccccc1)[C@H](CO)N2Cc1ccc(Cl)cc1	F508del corr inconclusive
Cc1ccccc1P(=O)(c1ccccc1)c1ccccc1C	FGF22 binding 44
CC(=O)c1ccc(NC(=S)Nc2cccc3ccccc23)cc1	none (no result: E-selectin induc)
Cc1nccn1CC(O)COc1ccc(Cl)cc1Cl (stereo not drawn)	DENV2 CPE rescue 31.1 (no result: E-selectin induc)
